# In the library only some 3.2% were active in any assay of this set; here they are far more common.
# AF4-AF9 inh = inhibitors of AF4 peptide binding to AF9, primary screen, biochemical, AlphaScreen, biotin-AF4 peptide, FLAG-AF9, single point; actives 0.47% (n = 350,000); AID 651704, 2012; Protein AF-9 (Homo sapiens), P42568; inhibition, % at 10 µM;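 active = every replicate reaching a set inhibition limit, whatever the replicate mean, cut at about 25% in these data; inconclusive = mean inhibition reaches that limit but some replicates miss it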
# Target sequence (P42568 whole entry, looked up): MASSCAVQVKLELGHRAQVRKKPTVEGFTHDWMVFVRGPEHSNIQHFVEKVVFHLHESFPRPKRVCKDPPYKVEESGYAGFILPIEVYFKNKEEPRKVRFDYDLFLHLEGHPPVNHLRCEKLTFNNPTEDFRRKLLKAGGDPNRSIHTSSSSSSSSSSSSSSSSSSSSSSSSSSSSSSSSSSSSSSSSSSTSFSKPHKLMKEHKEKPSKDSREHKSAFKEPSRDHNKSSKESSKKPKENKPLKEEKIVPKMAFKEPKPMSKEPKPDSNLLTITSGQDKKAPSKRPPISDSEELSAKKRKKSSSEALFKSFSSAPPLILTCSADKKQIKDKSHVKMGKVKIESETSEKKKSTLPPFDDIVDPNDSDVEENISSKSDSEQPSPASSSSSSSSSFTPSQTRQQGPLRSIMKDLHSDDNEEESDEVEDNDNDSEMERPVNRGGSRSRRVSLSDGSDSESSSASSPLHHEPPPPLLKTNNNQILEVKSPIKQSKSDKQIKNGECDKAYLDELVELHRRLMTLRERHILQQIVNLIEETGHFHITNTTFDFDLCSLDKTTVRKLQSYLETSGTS
# S100A4 MyoIIA = inhibitors of S100A4-myosin IIA peptide binding, primary screen, biochemical, fluorescence polarization, TAMRA-MyoIIA peptide; Protein S100-A4 (Homo sapiens), P26447; inhibition, % at 10.7 µM; actives 0.14% (n = 360,000); AID 652163, 2013;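 active = mean inhibition of at least 70% across replicates, with every replicate also reaching that level; inconclusive = mean inhibition reaches 70% but some replicates fall short; inactive = mean inhibition below 70%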
# Target sequence (P26447 whole entry, looked up): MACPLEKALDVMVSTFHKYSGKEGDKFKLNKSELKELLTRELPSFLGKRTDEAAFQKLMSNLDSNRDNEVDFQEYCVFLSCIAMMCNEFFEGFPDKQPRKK
#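 incubation = readout 5 min after mixing, signal stable up to 60 min | system = S100A4 monomer protein | buffer or medium = HEPES pH 7.2 with CaCl2, KCl, NaCl, DTT, Triton | benchmarks = neutral control DMSO, positive control TFP | also added = fluorescent myosin IIA peptide, 5 nM | compound dosing = one concentration per compound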
# Ecoli rRNA inh = reduced GFP signal of wild-type E. coli, primary screen, bacterial rRNA inhibitor project, GFP/RFP fluorescence, OD600, single point. E. coli WT GFP vs humanized-ribosome RFP mutants, 24 h; active compounds read low; DMSO median 0, no signal -100. GFP signal change (wild-type ribosome), % (test concentration not listed). actives 1.6% (n = 350,000). AID 720706, 2013;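 active = significant combined selectivity score with lowered wild-type GFP, culture density cut under 30%, mutant RFP and density less affected; inactive = any of these conditions unmet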
# DENV2 CPE rescue = inhibitors of DENV2 cytopathic effect, primary screen, cell-based, plate reader, single concentration. actives 1.7% (n = 350,000). CPE inhibition, % at 9.99 µM. DENV2-infected cells, cytopathic effect rescue; in the data active = CPE inhibition above about 20%, passing the limit was not always enough; inconclusive = no clear call, values can overlap the other calls; tested in BHK-21 cells
# PfHsp90 yeast 2 = growth inhibition of PfHsp90-expressing yeast, primary screen, antimalarial PfHsp90 inhibitor project, S. cerevisiae, BacTiter-Glo luminescence, single point, set 2. BacTiter-Glo ATP, 48 h; yeast lacking PDR1 and PDR3 efflux regulators. inhibition, % at 9.4 µM. AID 504621, 2011. actives 0.32% (n = 310,000);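 active = every replicate shows inhibition above about 80%, whatever the replicate mean, limit read from the data; inconclusive = mean inhibition reaches the set limit but some replicate falls short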
# Cneo AK release = Cryptococcus neoformans cell lysis inducers, primary screen, AK release luminescence, single concentration; C. neoformans lysis, adenylate kinase release luminescence, 4 h; normalised: neutral wells 0, clomiphene wells 100; lysis activity, % at 15 µM; actives 0.2% (n = 360,000);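 active = mean lysis activity across replicates of at least 80%, whatever share of replicates individually reach that level; inactive = mean lysis activity below 80%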
#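 Test system: log-phase Cryptococcus neoformans yeast cells. Input: 5 × 10^6 yeast cells/mL. Medium: fresh YPD growth medium. Doses: single dose. Incubation: static 4 h at 37 °C with compound, 1 h detection. Measured by: luminescent adenylate kinase detection reagent. Read-out: signal increase indicating cell lysis. Benchmarks: Clomiphene.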
# Numbers stand for hits; – = inactive; ? = inconclusive; · = not tested or not shown.
SMILES,AF4-AF9 inh,S100A4 MyoIIA,Ecoli rRNA inh,DENV2 CPE rescue,PfHsp90 yeast 2,Cneo AK release
C[C@@H]1CN([C@H](C)CO)C(=O)c2ccccc2-c2ccccc2CO[C@H]1CN(C)C(=O)Oc1ccccc1,–,94.1,–,–,·,–
O=C(N[C@H](C(=O)N1CCC[C@H]1C(=O)NC1CCCC1)c1ccccc1)c1ccccc1,·,–,–,–,·,·
Cc1nnc(SCC(=O)N(C2CCCCC2)C2CCS(=O)(=O)C2)n1N (configuration not stated),–,–,–,34.9,·,–
O=C(c1ccccc1)N1CC[C@@H]2[C@H](CO)Nc3ccc(C#Cc4cccc(F)c4)cc3[C@@H]21,·,·,–,116.2,·,–
CCN(CC)c1ccc(/C=N/NC(=O)c2ccoc2C)c(O)c1,–,–,-34,–,–,–
Cc1c(Cc2ccccc2)sc(NC(=O)C(C)(C)C)c1C(N)=O,–,–,-30,·,–,·
COc1ccc(S(=O)(=O)Nc2ccc3c(c2)C(=O)N([C@@H](C)CO)C[C@H](C)[C@H](CN(C)Cc2ccc4c(c2)OCO4)OCCCC[C@@H](C)O3)cc1,–,–,–,–,·,–
COc1ccccc1CNC(=O)CSCc1cnn(-c2ccccc2)c1-n1cccc1,·,·,·,·,–,–
C[C@H](CO)N1C[C@H](C)[C@@H](CN(C)C)Oc2c(NC(=O)Cc3cn(C)c4ccccc34)cccc2C1=O,·,·,–,·,·,·
COc1cc(-c2nnc(SCC(=O)c3ccccc3)o2)cc(OC)c1OC,–,–,-24.6,·,–,–
C[C@@H](CO)NC(=O)[C@H]1O[C@@H](n2cnc3c(N)ncnc32)[C@H](O)[C@@H]1O,·,·,·,·,·,–
O=C(/C=C/c1ccccc1)Nc1cccnc1Oc1ccccc1F,–,–,-16.4,–,–,–
Cc1noc(C)c1S(=O)(=O)Nc1ccc2c(c1)C(=O)N([C@@H](C)CO)C[C@@H](C)[C@@H](CN(C)C(=O)Nc1ccc3c(c1)OCO3)OCCCC[C@H](C)O2,–,–,–,–,·,–
CCOc1ccc2c(ccc(/C=C/c3cc(C)c4cccnc4c3O)[n+]2C)c1,·,·,·,·,114.8,·
O=C(NC(=S)N1CCCCC1)c1cccs1,·,·,·,·,–,·
C=CCn1c(-c2cc3cccc(OC)c3o2)n[nH]c1=S,–,–,-23.2,·,–,·
O=C1O[C@H](c2ccccc2)[C@H](c2ccccc2)N2[C@H]1[C@@H](C(=O)N1CCCCCCC1)[C@]1(C(=O)Nc3ccccc31)[C@H]2c1ccccc1OCCO,–,–,·,42.3,·,–
Nc1ccc(N2CCOCC2)c(S(=O)(=O)Nc2cc(Cl)ccc2Cl)c1,–,–,-25.8,–,–,–
N#C[C@H]1[C@@H](c2ccc(C#CCC3CCCC3)cc2)[C@@H](CO)N1C(=O)c1ccccn1,–,–,–,–,·,111
O=C(c1ccccc1F)N1CC(=O)N2[C@H](CO)[C@H](c3ccc(C#Cc4ccccc4)cc3)[C@H]2C1,–,–,–,–,·,·
CCCCOc1ccc(C(=O)Nc2ccc(S(=O)(=O)Nc3onc(C)c3C)cc2)cc1,–,–,-23.5,–,–,–
CC(=O)NC(c1ccco1)c1cc(Cl)c2cccnc2c1O (configuration not stated),–,–,–,?,·,–
C[C@H](CO)N1C[C@H](C)[C@H](CN(C)Cc2ccncc2)Oc2cc(-c3ccccc3)ccc2S1(=O)=O,–,–,–,–,·,–
COCC#Cc1cnc2c(c1)C(=O)N([C@@H](C)CO)C[C@@H](C)[C@H](CN(C)Cc1ccc(-c3ccccc3)cc1)O2,·,·,–,·,·,·
Clc1ccc(-n2nnnc2-c2cnc3ccccc3c2-c2ccccc2)cc1,–,–,-21.2,–,–,·
SMILES,AF4-AF9 inh,S100A4 MyoIIA,Ecoli rRNA inh,DENV2 CPE rescue,PfHsp90 yeast 2,Cneo AK release
CCc1cc2ccc(OC)cc2nc1SCC(=O)NNC(=O)c1ccco1,–,–,–,–,–,·
c1ccc(CN2CCN(C3=Nc4cccc5cccc3c45)CC2)cc1,·,·,·,·,–,–
CCCN(C)C[C@@H]1Oc2ncc(C#Cc3ccc(OC)c(OC)c3)cc2C(=O)N([C@H](C)CO)C[C@@H]1C,–,–,–,–,·,–
C[C@H]1CCCCO[C@H](CN(C)Cc2ccncc2)[C@@H](C)CN([C@@H](C)CO)C(=O)c2cc(NC(=O)CCCN(C)C)ccc2O1,–,–,–,–,·,98.3
Cc1c(C(=O)O)oc2ccc(S(=O)(=O)NC3CCCCCCC3)cc12,–,–,-28.8,–,–,–
Cc1c(CC(=O)O)c(=O)oc2cc3occ(-c4ccccc4)c3cc12,–,–,-19.0,–,–,–
C[C@@H]1CN([C@@H](C)CO)C(=O)c2cc(C#CC(C)(C)O)cnc2O[C@H]1CN(C)Cc1cncnc1,–,–,–,64.2,·,–
CO[C@@H]1CN(C)C(=O)c2cc(NC(=O)C3CCC3)ccc2OC[C@H](C)N(Cc2ccncc2)C[C@@H]1C,–,–,–,–,·,–
O=C(Nc1ccc(Cc2ccncc2)cc1)c1cccs1,–,–,–,31,–,–
O=C(CC1CC1)N[C@H]1CC[C@@H](CCNS(=O)(=O)c2ccc(F)cc2)O[C@@H]1CO,–,–,–,–,·,–
Cc1cc(N2CCC(C(=O)NC3CC3)CC2)nc(-c2ccccc2)n1,·,·,·,·,–,–
COc1ccc(NCC(O)Cn2c(C)c(C)c3ccccc32)cc1 (configuration not stated),–,–,-40.0,·,–,·
CCN(CCO)c1ccc(Nc2cc(-c3ccc(-c4ccccc4)cc3)ncn2)cc1,–,–,·,–,·,–
CN(C)CCCNC(=O)C[C@H]1C[C@H](C(=O)N2CCCCC2)[C@@]2(C)c3[nH]c4cc(-c5ccco5)ccc4c3CCN2C1=O,–,–,–,–,–,–
COc1ccc(S(=O)(=O)Nc2ccc3c(c2)C(=O)N([C@@H](C)CO)C[C@H](C)[C@@H](CN(C)C(=O)CCC(F)(F)F)OCCCC[C@H](C)O3)cc1,–,–,–,?,·,–
CN1CCN(C(=O)C[C@H]2CC[C@H]3[C@H](COc4ccc(NC(=O)C5CCCC5)cc4C(=O)N3C)O2)CC1,–,–,–,–,·,·
COc1ccccc1N1CCN(C(=O)CCSCc2ccccc2F)CC1,–,–,–,?,–,·
Cc1cccc(OCC(=O)NCC(=O)N/N=C/c2ccc(O)cc2O)c1,–,–,-30,·,–,·
CCCN1C[C@@H](C)[C@@H](OC)CN(C)C(=O)c2ccc(NC(=O)C3CCC3)cc2OC[C@H]1C,–,–,–,–,·,–
